Runt-SMMHC FRET = Runt domain-CBFb-SMMHC interaction inhibition; Q01196+Q13951; Cerulean-Runt/Venus-CBFb-SMMHC FRET ratio 530/480, 1 h; inhibition, % at 20 µM; actives 0.74% (n = 220,000);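 active = mean inhibition across duplicate retests at 20 µM reaching about 50%, limit read from the data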;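 also: 0% = DMSO wells and 100% = wells with excess untagged CBFb-SMMHC; inhibitors lower the FRET ratio by blocking Runt binding to CBFb-SMMHC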
Target sequence (Q01196 whole entry, looked up, the tested form may be a part): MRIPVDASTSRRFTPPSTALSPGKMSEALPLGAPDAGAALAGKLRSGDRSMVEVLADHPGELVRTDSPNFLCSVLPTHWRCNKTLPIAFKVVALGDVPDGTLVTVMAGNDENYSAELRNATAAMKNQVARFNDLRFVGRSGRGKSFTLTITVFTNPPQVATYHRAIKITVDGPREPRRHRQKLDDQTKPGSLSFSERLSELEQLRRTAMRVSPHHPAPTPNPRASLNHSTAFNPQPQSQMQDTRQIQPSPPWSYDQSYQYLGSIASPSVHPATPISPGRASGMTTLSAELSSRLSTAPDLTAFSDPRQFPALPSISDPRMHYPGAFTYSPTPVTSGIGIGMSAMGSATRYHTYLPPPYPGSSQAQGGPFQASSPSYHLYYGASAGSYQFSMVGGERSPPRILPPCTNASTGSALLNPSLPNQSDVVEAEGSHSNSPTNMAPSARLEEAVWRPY
Target sequence (Q13951 whole entry, looked up, the tested form may be a part): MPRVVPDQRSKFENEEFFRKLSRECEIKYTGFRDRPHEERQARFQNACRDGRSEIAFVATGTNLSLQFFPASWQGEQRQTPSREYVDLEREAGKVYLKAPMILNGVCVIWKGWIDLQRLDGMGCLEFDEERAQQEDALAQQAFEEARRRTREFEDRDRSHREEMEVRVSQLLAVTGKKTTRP
Runt-CBFb FRET = inhibitors of human RUNX1 Runt domain binding to CBFb | AID 1496 | Q01196+Q13951 | Cerulean-Runt/Venus-CBFb FRET ratio 530/480, 1 h | inhibition, % at 20 µM | actives 0.46% (n = 220,000);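 active = inhibition over about 50% at 20 µM in the single-dose screen, limit read from the data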;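 also: 0% = DMSO wells and 100% = excess unlabeled CBFb competitor control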
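test system = Cerulean-tagged RUNX1 Runt domain (FRET donor) fusion protein | reagent = Venus-CBFb binding partner, 100 nM | incubation = protein complex preformed 1 h, compound exposure 1 h, room temperature, dark | detection = FRET fluorescence | read-out basis = loss of energy transfer signal | controls = 5 µM unlabeled CBFb as full-inhibition high control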
Hck Nef HTS = human Hck-Nef kinase inhibition. P08631. Recombinant Hck-YEEI plus Nef, Z-Lyte FRET kinase assay. inhibition, % at 20 µM. actives 0.68% (n = 220,000);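 active = Hck-Nef kinase inhibition above about 50%, limit read from the data; inactive = inhibition below that limit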;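 also: 0% = DMSO with Hck plus Nef and 100% = Hck alone without Nef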
pCIP destab = p/CIP protein destabilization | Q05BA5 | F442A p/CIP-EGFP cells, EGFP fluorescence, 16 h | decrease of EGFP signal, % at 10 µM | actives 0.01% (n = 290,000) | AID 1984;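 active = EGFP signal decrease of at least 30% at 10 µM or well 3 SD below plate mean, unless failing retest; inactive = the rest, including hits failing retest or dose response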
DSG3 Ab inh = human desmoglein-3 autoantibody binding inhibition; P32926; DSG3-coupled beads, scFv-anti-DSG3-GFP binding, flow cytometry; hits give low values; binding (percent of control), % at 10 µM; actives 0.48% (n = 310,000);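 active = binding more than 3 SD below its plate's average and above zero; inconclusive = below that plate limit but binding exactly zero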;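 also: hits lower antibody fragment binding to DSG3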
RanGTP-Impb inh = inhibitors of RanGTP-importin-beta interaction, primary screen, biochemical, FRET, CFP-Ran, YFP-importin-beta, homogeneous. actives 1.1% (n = 300,000). AID 2216. inhibition, % (concentration not given with the values). cell-free CFP-Ran/YFP-importin-beta FRET ratio;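 active = more than half of the replicate wells show a fall in the fluorescence ratio signal beyond about 16%, limit read from the data, passing the limit was not always enough; inconclusive = exactly half of the replicate wells pass the set limit; inactive = fewer than half of replicates pass the limit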;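 also: 0% = DMSO wells and 100% = Ran loaded with GDP instead of GTP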
YIC counter = counter-screen: alters YIC FRET probe signal. actives 40% (n = 1,000). IC50, µM. shares compounds with RanGTP-Impb inh. AID 435026. Purified YIC probe, intramolecular FRET ratio YFP/CFP;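 active = fitted half-maximal inhibitory concentration no more than tenfold above the top dose tested; inconclusive = flat fit with 30 to 70% activity, or poor fit; inactive = half-maximal concentration beyond tenfold above the top dose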
An asterisk follows results filed as active; i = inactive; ? = inconclusive; · = no result shown. An excerpt weighted towards active compounds, which were near 2.1% of everything screened.

SMILES | Runt-SMMHC FRET | Runt-CBFb FRET | Hck Nef HTS | pCIP destab | DSG3 Ab inh | RanGTP-Impb inh | YIC counter
Cc1ccc(S(=O)(=O)NCCN(CCNS(=O)(=O)c2ccc(C)cc2)S(C)(=O)=O)cc1 | -3 | -4 | 0 | -3 | 84 | 21* | >50
Cc1cccc2c(N)c3c(nc12)CCCC3 (tested in a mixture with another compound) | -4 | 2 | 21 | -1 | 103 | · | ·
COc1cc2sc3ccc(C#CC4(O)CCCCC4)cc3c(=O)c2cc1OC | · | · | · | · | 101 | 32* | 26*
Cc1ccc(S(=O)(=O)NC(C(=O)Oc2ccc3ccc(=O)oc3c2)c2ccccc2)cc1 (configuration not stated) | 160* | 85* | 58* | -14 | 113 | 20* | 28*
Cc1cc(Cl)c(S(=O)(=O)N2CCCC2)cc1OCC(=O)NC1CCCCC1 | -1 | -3 | -2 | -2 | 103 | 24* | >50
COc1ccc(N2C(=O)N3[C@H](c4ccc(Br)cc4)[C@@H]4C(=O)N(C(C)(C)C)C(=O)[C@@H]4[C@]3(Cc3ccccc3)C2=O)cc1 | · | · | · | 9 | 104 | 26* | >50
Cc1cc(C)nc(NS(=O)(=O)c2ccc(N/C=C/C(=O)c3ccc(Cl)cc3)cc2)n1 | 25 | 12 | 11 | -6 | 86 | 5 | ·
COC(=O)[C@H](CC(C)C)NC(=O)Cn1cnc2c(NCc3ccccc3)ncnc21 | · | · | · | · | 100 | · | ·
COc1ccc(C(=O)Oc2c(CN3CCOCC3)cc(Cl)c3cccnc23)cc1 | 2 | 4 | -1 | -15 | 107 | 25* | >50
O=C(Cn1ncc2c([nH]c3ccccc32)c1=O)N1CCCCC1 | · | · | · | 8 | 106 | 3 | ·
CCOC(=O)/C(C#N)=C/c1c(N2CCN(c3ccc(OC)cc3)CC2)nc2c(C)cccn2c1=O | · | · | · | -13 | 98 | 20* | >50
CC(C)(C)OC(=O)N1CCC(C(=O)N2CCCCCC2)CC1 | -4 | 0 | -9 | -2 | 101 | -2 | ·
Cc1ccc(O)c(C(=O)c2cc(C#N)c(=O)n(-c3nccs3)c2)c1 | -79 | -64 | 26 | -2 | 101 | 0 | ·
COc1cccc(=O)c2c(C)n(-c3cc(C)cc(C)c3)c(C)c12 | -3 | 2 | 2 | -7 | 83 | -17 | ·
O=C1NC(c2cccc([N+](=O)[O-])c2)Oc2ccccc21 (configuration not stated) | 1 | 2 | -1 | -2 | 90 | 22* | >50
Cc1cc(C)n(-c2nc3ccccc3nc2Nc2ccc3c(c2)OCO3)n1 | -25 | -18 | -6 | -5 | 98 | -1 | ·
COc1ccc(CNCc2ccncc2)c(OC)c1 | · | · | · | 6 | 107 | 6 | ·
O=C(OCc1nc2ccccc2s1)c1cc2ccccc2oc1=O | -1 | 0 | 3 | 10 | · | 3 | ·
COc1ccc(C2NC(C(=O)O)Cc3c2[nH]c2ccccc32)cc1CN1CCN(c2ccc(F)cc2)CC1 (configuration not stated) | 38 | 8 | 14 | 0 | 105 | 24* | 8.6*
CC(=O)Nc1ccc(S(=O)(=O)NCCC(=O)NCc2ccco2)cc1 | · | · | · | · | 99 | · | ·
c1ccc(CC2=NCCN2)cc1 | -2 | 0 | 1 | 1 | 92 | 1 | ·
O=C(O)C(=O)/C(=C\c1ccc([N+](=O)[O-])cc1)c1ccc2ccccc2n1 | 25 | 15 | -5 | -2 | 100 | 9 | ·
CN(C)/C=N/c1nc2nccc(-c3cccs3)n2n1 | 10 | 2 | 22 | -4 | 100 | 17* | 14*
Cc1ccc2nc(NCC(=O)O)nc(-c3ccccc3)c2c1 | -14 | 23 | 14 | -27 | 106 | 22* | 48*
Cc1cc(Oc2nc3c(C)cccn3c(=O)c2/C=C(\C#N)S(=O)(=O)c2ccccc2)ccc1Cl | -122 | -147 | -1 | -8 | 103 | 6 | ·
SMILES | Runt-SMMHC FRET | Runt-CBFb FRET | Hck Nef HTS | pCIP destab | DSG3 Ab inh | RanGTP-Impb inh | YIC counter
CCOC(=O)C1CCN(C(=O)COC(=O)c2ccc3[nH]c4c(c3c2)CCCC4)CC1 | · | · | · | · | 107 | 19* | >50
CCC(C)OC(=O)C[N+](C)(C)CCOC1CC2CCC1(C)C2(C)C (configuration not stated) | -2 | 0 | 19 | -31 | · | 22* | >50
CCc1nc(SCC(=O)Nc2ccccc2Cl)n[nH]1 | · | · | · | -25 | 97 | 3 | ·
COc1ccc2c(C)c(C(=O)N3CC[C@@H](N4CCC(O)CC4)[C@H](O)C3)oc2c1 | · | · | · | 4 | 115 | 16* | >50
CC(=O)Cc1nsc(NC(=O)c2ccc(-c3cccc(C(F)(F)F)c3)o2)n1 | 0 | 3 | 0 | 10 | · | 22* | >50
NS(=O)(=O)c1ccc(CCNC(=O)C(=O)c2c[nH]c3ccccc23)cc1 | 1 | -2 | 3 | 5 | 132 | 17* | >50
O=C(NNc1c2ccccc2nc2ccccc12)c1ccc(Cl)cc1 | · | · | · | -4 | 96 | 20* | >50
CN(CC(=O)Nc1ccccc1Cl)C1CCS(=O)(=O)C1 (configuration not stated) | · | · | · | · | 101 | · | ·
Cc1ccc(C(=O)NNC(=O)CSc2nnc(C(C)C)n2C)cc1 | · | · | · | -12 | · | 6 | ·
CCN(CC)S(=O)(=O)c1ccc(NC(=O)c2cccc3c2C(=O)N(CCOC)C3)cc1 | 8 | -5 | 2 | -16 | 93 | 19* | >50
CN(C)c1oc(-c2cccs2)nc1C#N | -2 | 1 | 1 | 16 | 108 | 24* | >50
O=C(CSc1nnc(-c2ccc(O)cc2)o1)Nc1ccccc1Br | · | · | · | -6 | 92 | -1 | ·
CCCc1cc(C(=O)O)c2ccccc2n1 | -7 | 0 | 1 | -6 | 97 | 3 | ·
Cc1ccc(S(=O)(=O)N2CCN(c3ccccc3)CC2)c(C)c1 | · | · | · | -5 | 105 | 3 | ·
COc1cc(C(=O)Oc2c(CN3CCOCC3)cc(Cl)c3cccnc23)cc(OC)c1OC | 1 | 1 | 0 | -8 | 92 | 16* | >50
CC(C)c1nnc(NC(=O)CCC2CCCCC2)s1 | · | · | · | 7 | 115 | 1 | ·
O=C(NCCN1CCCC1=O)C1CCC(=O)N(CCc2cccc(F)c2)C1 (configuration not stated) | · | · | · | 4 | 98 | 4 | ·
Cc1c(CC(=O)O)c(=O)oc2c(C)c3occ(-c4ccc(Br)cc4)c3cc12 | · | · | · | -7 | 112 | 28* | >26
COc1ccc(CCNC(=O)c2cc3c(=O)n4ccccc4nc3n(CCCN3CCOCC3)c2=N)cc1 | · | · | · | -7 | 100 | 20* | 21*
CC(C)Sc1nc(N2CCOCC2)c2c3c(sc2n1)COC(C)(C)C3 | 0 | -2 | -1 | -4 | · | 23* | >50
Cc1cc(C)n2c(=O)[nH]nc2c1 | · | · | · | · | 115 | · | ·
CC1(C)CCC(=O)C=C1Nc1ccc(F)c(Cl)c1 | · | · | · | -14 | 97 | 26* | >50

High-throughput results (PubChem BioAssay)
